LMPTP inh: LMPTP (human) inhibition; AID 651560; inhibition, % at 20 µM; recombinant LMPTP-A, OMFP fluorogenic substrate, fluorescence intensity; hit rate 0.22% among 360,000;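 active means compounds that cut the enzyme signal by at least half of the control window in the single-dose screen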;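 further: plate controls were DMSO wells with enzyme plus substrate for no effect and substrate without enzyme for full effect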
Target sequence (P24666 whole entry, looked up): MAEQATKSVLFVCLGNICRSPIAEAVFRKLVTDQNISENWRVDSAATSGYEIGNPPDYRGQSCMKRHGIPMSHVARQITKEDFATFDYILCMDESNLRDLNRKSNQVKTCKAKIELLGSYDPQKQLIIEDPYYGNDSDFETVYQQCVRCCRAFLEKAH
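Test system – LMPTP-A phosphatase enzyme · Quantity – 0.625 nM LMPTP-A final · Reagent – OMFP substrate, 400 µM final · Dosing – one test concentration per compound, 20 µM, with 3% DMSO overall · Timing – 50 min enzyme reaction at room temperature, protected from light · Detection – fluorescence intensity · Controls – substrate-only low control, DMSO enzyme-plus-substrate high control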
DNMT1 block: inhibitors of human DNMT1; DNMT1 molecular beacon, Hinp1I cleavage, fluorescence; hit rate 0.83% among 360,000; P26358; inhibition (reported as % activation of signal), % at 10 µM; in the data active means inhibition above about 50%
Rpn11 block: blocks the human proteasome subunit Rpn11; human 26S proteasome, Ub4-pepOG fluorescence polarization; 20S core pre-blocked with epoxomicin; inhibition, % at 20 µM; hit rate 0.59% among 360,000; O00487;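 active means inhibition at 20 µM, scaled to each plate's controls, above about 33%, limit read from the data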
Target sequence (O00487 whole entry, looked up): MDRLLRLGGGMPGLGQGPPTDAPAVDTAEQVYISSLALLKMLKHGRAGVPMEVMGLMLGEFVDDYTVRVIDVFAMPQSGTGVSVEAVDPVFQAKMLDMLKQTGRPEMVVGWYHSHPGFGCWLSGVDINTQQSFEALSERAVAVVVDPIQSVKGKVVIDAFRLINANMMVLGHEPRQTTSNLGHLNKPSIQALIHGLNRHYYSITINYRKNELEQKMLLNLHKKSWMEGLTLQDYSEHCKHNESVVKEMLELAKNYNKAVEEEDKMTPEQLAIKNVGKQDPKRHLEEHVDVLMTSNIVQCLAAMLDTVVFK
STEP inh: inhibitors of human striatal-enriched phosphatase STEP; AID 588621; hit rate 0.25% among 360,000; recombinant STEP, OMFP fluorogenic substrate, fluorescence; inhibition, % at 20 µM; P54829;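 active means inhibition at 20 µM, scaled per plate between control wells, above about 37%, limit read from the data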;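 further: 0% = DMSO with enzyme and substrate and 100% = substrate only without enzyme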
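Test system: STEP tyrosine phosphatase / Reagent: OMFP at 25 µM / Doses: 20 µM, 1% DMSO / Read-out: percent inhibition scaled to no-enzyme and uninhibited-enzyme controls, plate-pattern corrected / Detection: FITC-channel fluorescence of OMFP product / Medium: Bis-Tris buffer pH 6.0, 2.5 mM DTT, 0.005% Tween 20 / Schedule: 20 min at room temperature, dark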
Scp-1 inhibitor: blocks human Scp-1 phosphatase activity; AID 493091; Recombinant Scp1, phosphopeptide, malachite green phosphate absorbance; inhibition, % at 20 µM; Q9GZU7; hit rate 0.88% among 340,000;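 active means inhibition above about 50% at 20 µM, limit read from the data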;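 further: plate controls were DMSO wells with enzyme for no effect and wells lacking enzyme for full effect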
Target sequence (Q9GZU7 76-261 limits assumed): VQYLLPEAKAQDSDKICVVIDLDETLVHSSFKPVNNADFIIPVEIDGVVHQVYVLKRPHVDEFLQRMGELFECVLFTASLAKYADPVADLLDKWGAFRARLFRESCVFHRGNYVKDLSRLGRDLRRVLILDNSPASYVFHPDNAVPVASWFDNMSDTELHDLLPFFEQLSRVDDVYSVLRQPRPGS
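assay system = SCP-1 phosphatase catalytic domain, residues 76-261 | buffer or medium = 50 mM Tris acetate pH 5.5, 0.005% Tween-20, 10 mM MgCl2 | incubation = enzyme reaction 45 min at room temperature, colour 5 min, stabilisation 30 min | signal = Phosphate-binding colour reagent, absorbance read at 630 nm | measure = % inhibition at 20 µM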
Beacon interf DR: counter-screen for DNMT1 inhibitors: spectral interference, dose response. shares compounds with DNMT1 block. molecular beacon fluorescence. IC50, µM. 200 tested, under 10 active; call rule not given here
DNMT1 confirm: DNMT1 inhibition confirmation, single concentration; DNMT1 molecular beacon HinP1I cleavage, fluorescence; shares compounds with DNMT1 block; inhibition, % at 10 µM; hit rate 8% among 2,300;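 active means average inhibition of at least 30% in the single-concentration confirmation test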
DNMT1 interf: counter-screen for DNMT1 inhibitors: spectral interference. shares compounds with DNMT1 block. DNMT1 molecular beacon spectral interference counterscreen, fluorescence 485/520. activation (fluorescence interference), % at 10 µM. hit rate 1% among 2,300. AID 602387;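 active means activation of at least 30% at 10 µM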;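 further: DNMT1 catalytic domain with a HinP1I cleavage step and a FAM/dabcyl DNA beacon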
An asterisk follows results filed as active; nt = not tested or not shown. Most compounds without a hit are left out; they make up all but 2% or so of the library.

SMILES | LMPTP inh | DNMT1 block | Rpn11 block | STEP inh | Scp-1 inhibitor | DNMT1 confirm | DNMT1 interf | others
OC1CCCN(Cc2ccc3ccc4cccc5ccc2c3c45)C1 (stereo unspecified) | 0 | 65* | -6 | 0 | 0 | 1 | 0
C(=N\n1c2ccccc2c2ccccc21)/c1ccccc1 | 2 | -2 | -2 | -1 | -8 | nt | nt
COc1cc2sc3ccc(-c4ccc(N(C)C)nc4)cc3c(=O)c2cc1OC | nt | nt | nt | nt | 0 | nt | nt
NC1=NC[C@@H](Cc2ccc(O)cc2)N1CCC12CC3CC(CC(C3)C1)C2 | 0 | 58* | -2 | 0 | 4 | 0 | -1
O=C1CC(c2ccco2)Sc2nc3ccccc3n21 (stereo unspecified) | 1 | 56* | 10 | 7 | 0 | 5 | 5
CCOc1ccccc1NC(=O)c1ccc(OCC)c([N+](=O)[O-])c1 | -1 | 2 | -10 | 3 | -7 | nt | nt
COc1ccccc1NS(=O)(=O)c1ccc(C)c(NS(=O)(=O)c2cc(NC(C)=O)ccc2OC)c1 | 2 | 13 | -7 | 5 | 19 | nt | nt
O=C1CCC/C(=N/NC(=O)C2CCN(S(=O)(=O)c3cccs3)CC2)C1 | -1 | 71* | -6 | -3 | -7 | 1 | 4
CCc1nc(Nc2ccncc2)c2oc3ccccc3c2n1 | 0 | 51* | 2 | -2 | -1 | 21 | 5
CC1=NN(c2ccc(C(=O)O)c(N)c2)C(=O)C1 | 4 | 44 | 1 | 8 | 42 | nt | nt
O=[N+]([O-])c1ccccc1S(=O)(=O)Nc1ccc(S(=O)(=O)Nc2nccs2)cc1 | 0 | 2 | -2 | 2 | 10 | nt | nt
CCCC(=O)c1ccc(OCc2cn(CC(=O)c3ccc(O)cc3)nn2)cc1 | -1 | 52* | 4 | -1 | -5 | 3 | -1
COCCn1c2nc(=O)n(-c3ccccc3)c(=O)c-2nc2ccccc21 | -5 | 99* | -180 | -79 | nt | 46* | 72*
CCOc1cc(CN2CCN(c3ncccn3)CC2)ccc1OC | -2 | 1 | 8 | 4 | -2 | nt | nt
CN(CCOc1ccccc1)C(=O)c1cc(S(=O)(=O)N2CCOCC2)c(Cl)cc1Cl | 2 | -1 | -1 | -1 | nt | nt | nt
CC1=NOC(=O)/C1=C\c1ccc(-c2cc(Cl)ccc2Cl)o1 | 0 | 81* | 8 | 1 | 11 | 4 | -8
CCc1c(O)cc(=O)n(-c2ccccc2)c1-c1ccccc1 | -23 | 58* | 20 | 4 | 7 | 7 | 4
CCc1cccc(CC)c1NC(=O)NC1CCCCC1 | -2 | 2 | -2 | 2 | -1 | nt | nt
CC(/C=C1\N=C(SCc2ccccc2)SC1=O)=C\c1ccccc1 | 2 | 80* | 2 | 6 | 3 | 1 | 0
COc1cc(C(=S)N2CCCC2)ccc1O | -1 | -2 | 1 | 0 | -6 | nt | nt
c1ccc2c(c1)c1c(c3ccccc32)CN2CCCC2C1 (stereo unspecified) | 13 | 54* | 5 | -4 | 22 | 29 | 0 | Beacon interf DR=>99
O=c1[nH]nnc2c1sc1nc(N3CCOCC3)c3c(c12)CCCC3 | -14 | 95* | -8 | 0 | -2 | 7 | 10
N#C/C(=C\c1ccc(-c2ccccc2Cl)o1)C(=O)Nc1nc2ccccc2s1 | 4 | 88* | 15 | 1 | -3 | 12 | -7
Cc1nnc(NC(=O)CSc2nnc(-c3ccco3)n2C(C)C)s1 | 0 | 0 | 6 | 0 | -5 | nt | nt
COc1ccc(NC(=O)CSc2nc3ccccc3c3nc4ccccc4n23)cc1 | 1 | 58* | 4 | 1 | 3 | 5 | -7
SMILES | LMPTP inh | DNMT1 block | Rpn11 block | STEP inh | Scp-1 inhibitor | DNMT1 confirm | DNMT1 interf | others
CCCCOCCCNC(=O)C[C@@H]1C[C@@]2(C(=O)OCC)CCC=C2N(Cc2ccccc2)C1=O | -2 | nt | nt | nt | nt | nt | nt
C(=C\c1nc(N2CCCC2)c2ccccc2n1)/c1ccccc1 | 85* | 61* | 4 | 2 | 18 | 3 | 3
CCOC(=O)c1cc(-c2ccc([N+](=O)[O-])cc2)nc2c1c(=O)[nH]c(=O)n2Cc1ccccc1 | 1 | 86* | 4 | 8 | -5 | 3 | 1
Cc1cccc(C)c1-n1nnnc1C(c1ccnc2ccccc12)N1CCN(CCN(C)C)CC1 (stereo unspecified) | -1 | nt | nt | nt | nt | nt | nt
Cc1ccc(N(CC(=O)N/N=C/c2cccnc2)S(=O)(=O)c2ccccc2)cc1 | -2 | 2 | -11 | -3 | -1 | nt | nt
CN(C)c1ccc(-c2ccnc3c2CC(C)(C(=O)NCC2CCOCC2)O3)cc1 (stereo unspecified) | -1 | 59* | 1 | -2 | nt | 2 | 3
Cc1cc(C)n2nc(C(=O)N/N=C/c3ccccc3Cl)nc2n1 | -1 | 1 | 2 | 2 | -2 | nt | nt
Cc1cc(/C=C2\SC(=S)NC2=O)c(C)n1C1CC1 | 3 | 66* | nt | 1 | -5 | 5 | 2
COc1ccccc1CCNC(=O)c1cc(-c2ccccn2)nc2ccccc12 | 0 | -2 | 0 | 2 | -4 | nt | nt
O=c1c2c3c(sc2[nH]c(=S)n1Cc1ccco1)CCC3 | 13 | 83* | 7 | 26 | 27 | 6 | 1
Cc1ccc(OCC(=O)c2cc(C)c(C)cc2C)c([N+](=O)[O-])n1 | 1 | -3 | -1 | 3 | 14 | nt | nt
CCCCN(C(=O)c1cccc(-n2cccc2)c1)c1c(N)n(CCC)c(=O)[nH]c1=O | 4 | 62* | -10 | 8 | 70* | 5 | 6
C(#Cc1ccccc1)C[N+]1(CC#Cc2ccccc2)CCCC1 | -3 | 2 | -11 | -4 | 3 | nt | nt
CCOC(=O)C1CCCN(C(=O)COc2ccc(N(C)S(=O)(=O)c3ccc(F)cc3)cc2)C1 (stereo unspecified) | -2 | -1 | 5 | 3 | -4 | nt | nt

Screening results (PubChem BioAssay)
